# Legend:
# [1] = biological target: Leukocyte tyrosine kinase receptor (Homo sapiens) (UniProt P29376); experiment: Inhibition of LTK assessed as residual activity at 10 uM relative to control
# [2] = Inhibition of AMPK assessed as residual activity at 10 uM
# [3] = biological target: T1, Ephrin type-B receptor 3 (Homo sapiens) (UniProt P54753); experiment: Inhibition of EPH-B3 assessed as residual activity at 10 uM
# T1 sequence (whole entry): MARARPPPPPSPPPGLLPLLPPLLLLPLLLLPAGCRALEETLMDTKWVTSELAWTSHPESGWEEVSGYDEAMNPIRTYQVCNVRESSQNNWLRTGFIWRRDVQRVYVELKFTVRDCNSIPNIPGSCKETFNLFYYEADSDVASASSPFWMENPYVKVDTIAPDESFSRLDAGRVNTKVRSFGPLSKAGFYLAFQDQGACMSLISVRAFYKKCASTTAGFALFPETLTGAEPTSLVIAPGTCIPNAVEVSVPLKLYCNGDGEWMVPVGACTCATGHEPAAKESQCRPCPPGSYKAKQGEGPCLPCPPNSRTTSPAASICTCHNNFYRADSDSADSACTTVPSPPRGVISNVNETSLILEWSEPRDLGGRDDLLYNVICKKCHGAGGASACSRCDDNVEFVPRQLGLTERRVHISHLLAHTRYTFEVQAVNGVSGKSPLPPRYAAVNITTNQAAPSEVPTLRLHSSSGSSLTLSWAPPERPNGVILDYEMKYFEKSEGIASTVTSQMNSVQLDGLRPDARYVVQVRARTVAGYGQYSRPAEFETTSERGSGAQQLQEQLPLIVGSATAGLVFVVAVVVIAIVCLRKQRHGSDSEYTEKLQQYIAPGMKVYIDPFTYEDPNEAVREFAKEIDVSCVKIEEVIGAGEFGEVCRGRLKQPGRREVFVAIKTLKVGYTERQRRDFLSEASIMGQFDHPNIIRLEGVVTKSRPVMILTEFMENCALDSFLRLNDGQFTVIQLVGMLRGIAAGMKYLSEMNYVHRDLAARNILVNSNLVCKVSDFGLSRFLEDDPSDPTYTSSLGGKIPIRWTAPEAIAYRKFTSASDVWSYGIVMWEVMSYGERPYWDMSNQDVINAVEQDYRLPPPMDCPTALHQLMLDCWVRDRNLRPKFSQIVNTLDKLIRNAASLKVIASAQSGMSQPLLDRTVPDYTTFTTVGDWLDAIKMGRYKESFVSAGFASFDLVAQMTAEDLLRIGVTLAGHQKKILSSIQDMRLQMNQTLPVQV
# Summary of the method: (§1)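 Standard radioactivity-based enzymatic kinase assays on a 131-kinase panel run by the Dundee profiling service; residual kinase activity recorded.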
# [4] = biological target: Serine/threonine-protein kinase PLK2 (Homo sapiens) (UniProt Q9NYY3); experiment: Inhibition of PLK2 assessed as residual activity at 10 uM relative to control
# Serine/threonine-protein kinase PLK2 (Homo sapiens), sequence (Q9NYY3 whole entry, looked up): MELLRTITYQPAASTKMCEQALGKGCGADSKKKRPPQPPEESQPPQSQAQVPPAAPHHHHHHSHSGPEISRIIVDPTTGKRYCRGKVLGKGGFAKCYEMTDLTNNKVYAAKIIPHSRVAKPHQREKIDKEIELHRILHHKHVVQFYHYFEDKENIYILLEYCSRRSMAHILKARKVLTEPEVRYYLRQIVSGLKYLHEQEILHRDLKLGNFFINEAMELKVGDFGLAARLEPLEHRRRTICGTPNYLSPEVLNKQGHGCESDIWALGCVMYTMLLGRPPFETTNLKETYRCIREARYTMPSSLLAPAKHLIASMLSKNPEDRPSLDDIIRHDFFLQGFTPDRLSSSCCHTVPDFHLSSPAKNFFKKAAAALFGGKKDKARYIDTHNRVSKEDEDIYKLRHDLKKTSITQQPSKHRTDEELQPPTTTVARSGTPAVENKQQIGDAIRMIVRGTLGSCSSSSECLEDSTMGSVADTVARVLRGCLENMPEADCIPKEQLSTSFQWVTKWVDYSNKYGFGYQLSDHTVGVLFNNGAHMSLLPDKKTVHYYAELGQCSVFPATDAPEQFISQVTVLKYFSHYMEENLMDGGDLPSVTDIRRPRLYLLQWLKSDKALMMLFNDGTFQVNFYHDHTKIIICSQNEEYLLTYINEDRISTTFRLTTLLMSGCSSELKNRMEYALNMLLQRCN
# [5] = biological target: T2, Ephrin type-B receptor 2 (Homo sapiens) (UniProt P29323); experiment: Inhibition of EPH-B2 assessed as residual activity at 10 uM; summary of the method: as §1
# T2 sequence (whole entry): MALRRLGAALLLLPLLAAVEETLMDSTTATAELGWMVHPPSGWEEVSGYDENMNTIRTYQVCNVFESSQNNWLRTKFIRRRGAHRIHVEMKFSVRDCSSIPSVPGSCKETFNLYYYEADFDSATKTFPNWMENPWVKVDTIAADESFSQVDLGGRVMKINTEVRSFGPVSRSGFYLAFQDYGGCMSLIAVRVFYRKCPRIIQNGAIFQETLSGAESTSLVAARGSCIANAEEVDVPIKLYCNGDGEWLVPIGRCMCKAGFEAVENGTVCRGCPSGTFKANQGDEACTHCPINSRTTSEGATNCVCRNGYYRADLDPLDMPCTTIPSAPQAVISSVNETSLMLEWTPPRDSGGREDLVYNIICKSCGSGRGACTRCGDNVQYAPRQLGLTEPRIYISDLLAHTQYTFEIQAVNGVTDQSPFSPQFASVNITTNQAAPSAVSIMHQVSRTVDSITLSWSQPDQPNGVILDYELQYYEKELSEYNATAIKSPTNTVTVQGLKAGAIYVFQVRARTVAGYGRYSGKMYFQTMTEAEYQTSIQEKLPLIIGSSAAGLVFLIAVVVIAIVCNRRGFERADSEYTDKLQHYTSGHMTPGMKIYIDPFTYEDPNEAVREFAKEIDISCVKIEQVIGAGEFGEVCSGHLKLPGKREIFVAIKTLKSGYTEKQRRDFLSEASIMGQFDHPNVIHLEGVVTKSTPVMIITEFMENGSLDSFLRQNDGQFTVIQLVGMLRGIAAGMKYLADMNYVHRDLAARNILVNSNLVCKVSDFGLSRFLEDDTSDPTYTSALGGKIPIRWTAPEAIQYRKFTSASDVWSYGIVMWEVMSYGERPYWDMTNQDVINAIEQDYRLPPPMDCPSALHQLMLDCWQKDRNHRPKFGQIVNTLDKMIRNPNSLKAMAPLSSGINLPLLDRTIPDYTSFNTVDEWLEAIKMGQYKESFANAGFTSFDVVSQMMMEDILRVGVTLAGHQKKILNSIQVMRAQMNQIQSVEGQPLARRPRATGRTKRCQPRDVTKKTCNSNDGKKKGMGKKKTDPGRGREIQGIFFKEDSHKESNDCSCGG
# [6] = biological target: Leucine-rich repeat serine/threonine-protein kinase 2 (Mus musculus) (UniProt Q5S006); experiment: Inhibition of LRRK2 in Swiss mouse 3T3 cells assessed as inhibition of Ser935 autophosphorylation after 90 mins by immunoblot method; format: cell-based; conditions: NIH3T3
# [7] = biological target: Ephrin type-A receptor 5 (Homo sapiens) (UniProt P54756); experiment: Inhibition of EPHA5 assessed as residual activity at 10 uM relative to control
# Ephrin type-A receptor 5 (Homo sapiens), sequence (P54756 whole entry): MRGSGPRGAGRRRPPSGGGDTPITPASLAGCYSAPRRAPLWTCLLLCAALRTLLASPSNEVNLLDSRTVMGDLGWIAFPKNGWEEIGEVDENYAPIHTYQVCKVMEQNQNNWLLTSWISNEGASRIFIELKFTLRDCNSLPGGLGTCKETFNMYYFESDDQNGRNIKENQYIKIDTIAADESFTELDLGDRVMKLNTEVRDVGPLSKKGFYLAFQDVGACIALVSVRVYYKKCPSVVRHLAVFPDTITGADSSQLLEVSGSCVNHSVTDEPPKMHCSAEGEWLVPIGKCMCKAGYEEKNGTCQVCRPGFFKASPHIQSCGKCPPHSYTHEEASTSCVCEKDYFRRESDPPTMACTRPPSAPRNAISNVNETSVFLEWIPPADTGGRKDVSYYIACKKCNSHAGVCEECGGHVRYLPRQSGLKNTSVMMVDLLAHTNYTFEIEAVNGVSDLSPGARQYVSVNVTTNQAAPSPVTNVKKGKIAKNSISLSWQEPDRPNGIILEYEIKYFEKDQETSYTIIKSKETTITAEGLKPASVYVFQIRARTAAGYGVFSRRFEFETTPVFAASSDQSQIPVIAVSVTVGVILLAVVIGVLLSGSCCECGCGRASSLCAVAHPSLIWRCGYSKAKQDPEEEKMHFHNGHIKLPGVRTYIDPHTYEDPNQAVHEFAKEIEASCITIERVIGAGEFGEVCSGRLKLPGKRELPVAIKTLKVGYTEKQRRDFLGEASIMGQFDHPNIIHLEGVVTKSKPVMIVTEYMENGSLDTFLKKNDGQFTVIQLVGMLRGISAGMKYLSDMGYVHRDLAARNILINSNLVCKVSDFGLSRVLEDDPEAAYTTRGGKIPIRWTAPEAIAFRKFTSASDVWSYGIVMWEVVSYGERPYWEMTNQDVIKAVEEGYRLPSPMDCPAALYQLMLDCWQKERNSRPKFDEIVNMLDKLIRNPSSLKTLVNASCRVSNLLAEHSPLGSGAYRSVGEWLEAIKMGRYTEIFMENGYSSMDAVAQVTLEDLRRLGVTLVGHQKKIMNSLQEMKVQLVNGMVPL
# Summary of the method: (§2)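 Competition kinase-binding assay (KINOMEscan) across a non-redundant panel of 329 kinases beyond the radiometric panel; residual binding expressed relative to control.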
# [8] = biological target: SRSF protein kinase 1 (Homo sapiens) (UniProt Q96SB4); experiment: Inhibition of SRPK1 assessed as residual activity at 10 uM relative to control
# SRSF protein kinase 1 (Homo sapiens), sequence (Q96SB4 whole entry): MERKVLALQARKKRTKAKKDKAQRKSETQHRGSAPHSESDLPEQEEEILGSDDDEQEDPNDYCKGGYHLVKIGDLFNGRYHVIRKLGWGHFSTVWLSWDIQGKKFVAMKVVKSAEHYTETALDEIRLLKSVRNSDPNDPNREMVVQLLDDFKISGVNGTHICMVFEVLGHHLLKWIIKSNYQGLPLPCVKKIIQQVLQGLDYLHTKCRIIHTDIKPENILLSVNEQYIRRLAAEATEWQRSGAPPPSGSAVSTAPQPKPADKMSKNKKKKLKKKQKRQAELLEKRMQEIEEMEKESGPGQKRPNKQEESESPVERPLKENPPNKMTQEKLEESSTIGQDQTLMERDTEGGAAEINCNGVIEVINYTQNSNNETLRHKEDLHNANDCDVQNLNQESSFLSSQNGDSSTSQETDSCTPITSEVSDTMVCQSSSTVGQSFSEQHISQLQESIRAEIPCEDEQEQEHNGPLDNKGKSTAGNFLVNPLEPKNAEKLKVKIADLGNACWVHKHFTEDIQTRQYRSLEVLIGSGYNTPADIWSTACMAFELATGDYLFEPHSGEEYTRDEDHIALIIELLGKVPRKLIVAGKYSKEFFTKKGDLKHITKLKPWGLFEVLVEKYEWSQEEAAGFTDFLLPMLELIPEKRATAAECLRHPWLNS
# [9] = biological target: T1, Ephrin type-B receptor 3 (Homo sapiens); experiment: Inhibition of EPHB3 assessed as residual activity at 10 uM relative to control; summary of the method: as §2
# [10] = biological target: Tyrosine-protein kinase Fer (Homo sapiens) (UniProt P16591); experiment: Inhibition of FER assessed as residual activity at 10 uM relative to control
# Tyrosine-protein kinase Fer (Homo sapiens), sequence (P16591 whole entry, looked up): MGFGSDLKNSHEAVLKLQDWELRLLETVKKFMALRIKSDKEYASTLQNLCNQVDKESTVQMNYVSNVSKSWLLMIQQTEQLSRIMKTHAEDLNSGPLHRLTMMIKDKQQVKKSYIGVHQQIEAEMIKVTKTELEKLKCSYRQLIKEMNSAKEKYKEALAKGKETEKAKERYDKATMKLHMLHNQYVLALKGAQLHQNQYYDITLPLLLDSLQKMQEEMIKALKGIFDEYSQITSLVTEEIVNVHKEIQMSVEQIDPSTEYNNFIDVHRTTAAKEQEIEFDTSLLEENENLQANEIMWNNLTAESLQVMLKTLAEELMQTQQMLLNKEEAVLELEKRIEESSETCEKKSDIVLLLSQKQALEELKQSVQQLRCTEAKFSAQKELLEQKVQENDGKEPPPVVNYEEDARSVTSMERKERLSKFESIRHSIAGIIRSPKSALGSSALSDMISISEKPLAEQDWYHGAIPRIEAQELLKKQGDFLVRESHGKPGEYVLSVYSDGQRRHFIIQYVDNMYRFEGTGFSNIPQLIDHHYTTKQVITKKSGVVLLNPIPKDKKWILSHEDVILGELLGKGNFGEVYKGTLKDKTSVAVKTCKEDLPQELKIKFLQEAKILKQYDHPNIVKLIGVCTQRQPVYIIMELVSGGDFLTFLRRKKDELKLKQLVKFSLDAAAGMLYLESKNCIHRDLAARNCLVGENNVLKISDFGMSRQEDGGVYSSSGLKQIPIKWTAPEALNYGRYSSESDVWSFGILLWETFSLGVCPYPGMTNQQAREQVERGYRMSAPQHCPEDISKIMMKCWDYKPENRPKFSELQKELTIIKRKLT
# [11] = biological target: Myosin light chain kinase, smooth muscle (Homo sapiens) (UniProt Q15746); experiment: Inhibition of MYLK assessed as residual activity at 10 uM relative to control
# [12] = biological target: Macrophage-stimulating protein receptor (Homo sapiens) (UniProt Q04912); experiment: Inhibition of MST1R assessed as residual activity at 10 uM relative to control
# [13] = biological target: Ephrin type-A receptor 3 (Homo sapiens) (UniProt P29320); experiment: Inhibition of EPHA3 assessed as residual activity at 10 uM relative to control; summary of the method: as §2
# Ephrin type-A receptor 3 (Homo sapiens), sequence (P29320 whole entry): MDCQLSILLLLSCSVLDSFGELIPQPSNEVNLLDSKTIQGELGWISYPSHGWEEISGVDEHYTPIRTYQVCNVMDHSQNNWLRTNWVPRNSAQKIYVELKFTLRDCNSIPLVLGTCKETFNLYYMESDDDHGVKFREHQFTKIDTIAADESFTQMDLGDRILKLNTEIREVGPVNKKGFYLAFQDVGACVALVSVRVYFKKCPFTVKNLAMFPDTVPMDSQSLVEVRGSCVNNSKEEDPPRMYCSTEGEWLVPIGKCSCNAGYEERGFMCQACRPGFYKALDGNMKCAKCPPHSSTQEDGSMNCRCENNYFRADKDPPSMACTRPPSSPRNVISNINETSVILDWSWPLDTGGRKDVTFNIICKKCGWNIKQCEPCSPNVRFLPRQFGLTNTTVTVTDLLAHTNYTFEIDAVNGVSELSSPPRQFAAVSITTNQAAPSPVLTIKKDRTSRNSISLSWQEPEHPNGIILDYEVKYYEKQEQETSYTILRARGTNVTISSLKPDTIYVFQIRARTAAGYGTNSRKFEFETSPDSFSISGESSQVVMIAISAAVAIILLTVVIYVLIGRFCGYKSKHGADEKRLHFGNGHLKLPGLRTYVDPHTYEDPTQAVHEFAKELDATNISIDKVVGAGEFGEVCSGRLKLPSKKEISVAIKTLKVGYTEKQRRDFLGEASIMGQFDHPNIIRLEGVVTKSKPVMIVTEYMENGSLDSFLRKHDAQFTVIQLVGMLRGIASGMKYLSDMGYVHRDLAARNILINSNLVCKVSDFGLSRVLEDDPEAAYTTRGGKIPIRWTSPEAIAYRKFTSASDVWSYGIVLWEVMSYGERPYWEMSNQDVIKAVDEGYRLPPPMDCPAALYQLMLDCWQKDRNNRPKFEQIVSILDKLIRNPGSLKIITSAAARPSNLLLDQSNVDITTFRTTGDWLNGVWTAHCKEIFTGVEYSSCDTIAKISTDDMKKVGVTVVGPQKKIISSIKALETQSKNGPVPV
# Leukocyte tyrosine kinase receptor (Homo sapiens), sequence (P29376 whole entry): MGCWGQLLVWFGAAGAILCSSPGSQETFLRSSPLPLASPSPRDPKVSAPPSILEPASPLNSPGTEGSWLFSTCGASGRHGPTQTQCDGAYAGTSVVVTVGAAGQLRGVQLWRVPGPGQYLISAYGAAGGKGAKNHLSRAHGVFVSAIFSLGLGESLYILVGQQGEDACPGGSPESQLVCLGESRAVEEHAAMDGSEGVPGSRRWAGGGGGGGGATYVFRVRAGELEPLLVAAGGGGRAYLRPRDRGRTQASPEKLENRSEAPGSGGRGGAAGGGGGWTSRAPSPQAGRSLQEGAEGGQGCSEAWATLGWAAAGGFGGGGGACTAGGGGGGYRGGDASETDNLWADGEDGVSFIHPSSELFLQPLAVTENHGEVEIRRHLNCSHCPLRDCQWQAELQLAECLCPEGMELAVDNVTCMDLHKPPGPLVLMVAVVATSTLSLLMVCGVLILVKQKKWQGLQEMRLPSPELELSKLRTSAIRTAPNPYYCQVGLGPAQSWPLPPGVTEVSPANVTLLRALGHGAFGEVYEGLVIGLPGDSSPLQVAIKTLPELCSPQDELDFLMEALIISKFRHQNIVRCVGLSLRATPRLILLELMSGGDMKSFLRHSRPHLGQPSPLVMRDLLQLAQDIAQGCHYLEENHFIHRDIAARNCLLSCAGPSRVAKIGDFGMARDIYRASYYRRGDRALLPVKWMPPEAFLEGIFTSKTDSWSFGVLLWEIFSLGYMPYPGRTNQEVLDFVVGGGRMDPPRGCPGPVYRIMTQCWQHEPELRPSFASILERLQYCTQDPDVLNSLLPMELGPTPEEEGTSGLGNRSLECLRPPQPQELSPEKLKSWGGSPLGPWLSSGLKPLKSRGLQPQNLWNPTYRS
compound,measurement,setting,value
O=C(Nc1cccnc1)c1cc(-c2ccnc(F)c2)ccc1OCc1ccccc1,Activity,[1],21%
same,Activity,[2],90%
same,Activity,[3],113%
same,Activity,[4],69%
same,Activity,[5],115%
same,inhibition,[6],Dose-dependent effect
same,Activity,[7],48%
same,Activity,[8],79%
same,Activity,[9],67%
same,Activity,[10],67%
same,Activity,[11],27%
same,Activity,[12],17%
same,Activity,[13],61%

# From ChEMBL document CHEMBL2203081 (Bioorg Med Chem Lett, 2012)
